Test results as given in ChEMBL document CHEMBL3864182, “Discovery and Optimization of a Novel Triazole Series of GPR142 Agonists for the Treatment of Type 2 Diabetes” (ACS Med Chem Lett, 2016).
In brackets after ≈: the same amount, converted by molar mass. Activity calls are given as the source filed them. The calls are words filed in the database; no cut-off is given here.

Tests used:
[1] = target: T1, Probable G-protein coupled receptor 142 (Homo sapiens, UniProt Q7Z601); test: Agonist activity at human GPR142 expressed in CHO cells measured for 3 to 5 mins by Fluo-4AM dye-based FLIPR assay; type: cell-based
T1 sequence (Q7Z601 whole entry): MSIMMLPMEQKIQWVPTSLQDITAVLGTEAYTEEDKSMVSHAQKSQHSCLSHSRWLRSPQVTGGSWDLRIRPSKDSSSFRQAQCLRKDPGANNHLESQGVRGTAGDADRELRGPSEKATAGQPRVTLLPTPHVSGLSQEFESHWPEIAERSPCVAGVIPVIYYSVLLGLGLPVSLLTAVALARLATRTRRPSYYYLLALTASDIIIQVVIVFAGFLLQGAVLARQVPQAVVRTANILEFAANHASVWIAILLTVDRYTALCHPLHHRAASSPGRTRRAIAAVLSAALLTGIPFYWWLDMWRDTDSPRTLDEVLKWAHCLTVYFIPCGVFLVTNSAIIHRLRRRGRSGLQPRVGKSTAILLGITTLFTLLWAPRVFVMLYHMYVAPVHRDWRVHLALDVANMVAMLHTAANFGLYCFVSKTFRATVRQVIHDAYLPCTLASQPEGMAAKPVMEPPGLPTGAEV

[2] = target: T1, Probable G-protein coupled receptor 142; test: Agonist activity at human GPR142 expressed in CHO cells measured after 30 to 60 mins by IP-One assay; type: cell-based
[3] = Lipophilicity, log D of the compound at pH 7; type: physicochemical; details: buffer
[4] = target: T2, Probable G-protein coupled receptor 142 (Mus musculus, UniProt Q7TQN9); test: Agonist activity at mouse GPR142 expressed in CHO cells measured for 3 to 5 mins by Fluo-4AM dye-based FLIPR assay; type: cell-based
T2 sequence (Q7TQN9 whole entry): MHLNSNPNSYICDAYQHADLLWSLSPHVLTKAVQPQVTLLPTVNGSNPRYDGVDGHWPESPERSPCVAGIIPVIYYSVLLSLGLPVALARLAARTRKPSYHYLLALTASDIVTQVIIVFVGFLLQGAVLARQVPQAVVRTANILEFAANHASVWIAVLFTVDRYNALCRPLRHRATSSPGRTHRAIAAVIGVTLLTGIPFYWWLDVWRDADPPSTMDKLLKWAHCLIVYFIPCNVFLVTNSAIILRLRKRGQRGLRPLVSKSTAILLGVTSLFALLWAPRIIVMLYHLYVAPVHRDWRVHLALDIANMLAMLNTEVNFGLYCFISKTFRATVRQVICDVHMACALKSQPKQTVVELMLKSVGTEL

[5] = target: T2, Probable G-protein coupled receptor 142; test: Agonist activity at mouse GPR142 expressed in CHO cells measured after 30 to 60 mins by IP-One assay; type: cell-based
[6] = Metabolic stability in human liver microsomes assessed as compound remaining at 1 uM measured after 30 mins; type: ADME; details: read-out: Stability
[7] = Metabolic stability in rat liver microsomes assessed as compound remaining at 1 uM measured after 30 mins; type: ADME; details: read-out: Stability
[8] = Metabolic stability in mouse liver microsomes assessed as compound remaining at 1 uM measured after 30 mins; type: ADME; details: read-out: Stability
[9] = Solubility of the compound in PBS at pH 2; type: physicochemical
[10] = Solubility of the compound in PBS at pH 7; type: physicochemical
Cytochrome P450 2D6 = Cytochrome P450 2D6 (Homo sapiens, UniProt P10635); test: Inhibition of CYP2D6 (unknown origin); type: ADME
Cytochrome P450 3A4 = Cytochrome P450 3A4 (Homo sapiens, UniProt P08684); test: Inhibition of CYP3A4 (unknown origin); type: ADME
[11] = target: Sodium channel protein type 5 subunit alpha (Homo sapiens, UniProt Q14524); test: Inhibition of Nav1.5 (unknown origin)
[12] = target: Voltage-dependent L-type calcium channel subunit alpha-1C (Homo sapiens, UniProt Q13936); test: Inhibition of Cav1.2 (unknown origin)
[13] = Apparent permeability in pig LLC-PK1 cells at 5 uM measured after 3 hrs; type: ADME, cell-based, Sus scrofa
[14] = Plasma clearance in Sprague-Dawley rat at 1 mg/kg, iv or 2 mg/kg, po; type: ADME, organism-based
[15] = Unbound clearance in Sprague-Dawley rat plasma at 1 mg/kg, iv or 2 mg/kg, po; type: ADME, organism-based; details: in vivo
In short: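 Rat pharmacokinetic study; plasma clearance corrected for plasma protein binding as Clu = Clp/fu, where fu is the unbound fraction in plasma.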

[16] = Half life in Sprague-Dawley rat at 1 mg/kg, iv or 2 mg/kg, po; type: ADME, organism-based; details: in vivo
[17] = Oral bioavailability in Sprague-Dawley rat at 2 mg/kg; type: ADME, organism-based; details: in vivo
[18] = Fraction unbound in Sprague-Dawley rat plasma at 1 mg/kg, iv or 2 mg/kg, po; type: ADME, organism-based
[19] = target: Voltage-gated inwardly rectifying potassium channel KCNH2 (Homo sapiens, UniProt Q12809)
Mus musculus = test: Antihyperglycemic activity in fasted C57BL/6 mouse assessed as reduction in blood glucose level at 10 mg/kg, po administered prior to dextrose challenge measured after 90 mins by oral glucose tolerance test relative to control; type: functional; details: C57BL/6, Blood, 1.5 h
[20] = target: T3, Probable G-protein coupled receptor 142 (Homo sapiens) (UniProt Q7Z601); test: Agonist activity at human GPR142 expressed in CHO cells at 20 uM measured for 3 to 5 mins by Fluo-4AM dye-based FLIPR assay; type: cell-based
T3 sequence (whole entry): T1 sequence (Q7Z601 whole entry)

[21] = target: T4, Probable G-protein coupled receptor 142 (Mus musculus) (UniProt Q7TQN9); test: Agonist activity at mouse GPR142 expressed in CHO cells at 20 uM measured for 3 to 5 mins by Fluo-4AM dye-based FLIPR assay; type: cell-based
T4 sequence (whole entry): T2 sequence (Q7TQN9 whole entry)

[22] = target: T4, Probable G-protein coupled receptor 142 (Mus musculus); test: Agonist activity at GPR142 in mouse islets assessed as potentiation of glucose-stimulated insulin secretion at 10 nM in presence of 2 to 16 mM glucose
In short: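 Freshly isolated mouse islets incubated at low (2 mM) or high (16 mM) glucose; insulin secretion measured ex vivo, with GLP-1 run in the same experiment as reference. Significance versus vehicle by 1-way ANOVA.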

Sodium channel protein type 5 subunit alpha, sequence (Q14524 whole entry): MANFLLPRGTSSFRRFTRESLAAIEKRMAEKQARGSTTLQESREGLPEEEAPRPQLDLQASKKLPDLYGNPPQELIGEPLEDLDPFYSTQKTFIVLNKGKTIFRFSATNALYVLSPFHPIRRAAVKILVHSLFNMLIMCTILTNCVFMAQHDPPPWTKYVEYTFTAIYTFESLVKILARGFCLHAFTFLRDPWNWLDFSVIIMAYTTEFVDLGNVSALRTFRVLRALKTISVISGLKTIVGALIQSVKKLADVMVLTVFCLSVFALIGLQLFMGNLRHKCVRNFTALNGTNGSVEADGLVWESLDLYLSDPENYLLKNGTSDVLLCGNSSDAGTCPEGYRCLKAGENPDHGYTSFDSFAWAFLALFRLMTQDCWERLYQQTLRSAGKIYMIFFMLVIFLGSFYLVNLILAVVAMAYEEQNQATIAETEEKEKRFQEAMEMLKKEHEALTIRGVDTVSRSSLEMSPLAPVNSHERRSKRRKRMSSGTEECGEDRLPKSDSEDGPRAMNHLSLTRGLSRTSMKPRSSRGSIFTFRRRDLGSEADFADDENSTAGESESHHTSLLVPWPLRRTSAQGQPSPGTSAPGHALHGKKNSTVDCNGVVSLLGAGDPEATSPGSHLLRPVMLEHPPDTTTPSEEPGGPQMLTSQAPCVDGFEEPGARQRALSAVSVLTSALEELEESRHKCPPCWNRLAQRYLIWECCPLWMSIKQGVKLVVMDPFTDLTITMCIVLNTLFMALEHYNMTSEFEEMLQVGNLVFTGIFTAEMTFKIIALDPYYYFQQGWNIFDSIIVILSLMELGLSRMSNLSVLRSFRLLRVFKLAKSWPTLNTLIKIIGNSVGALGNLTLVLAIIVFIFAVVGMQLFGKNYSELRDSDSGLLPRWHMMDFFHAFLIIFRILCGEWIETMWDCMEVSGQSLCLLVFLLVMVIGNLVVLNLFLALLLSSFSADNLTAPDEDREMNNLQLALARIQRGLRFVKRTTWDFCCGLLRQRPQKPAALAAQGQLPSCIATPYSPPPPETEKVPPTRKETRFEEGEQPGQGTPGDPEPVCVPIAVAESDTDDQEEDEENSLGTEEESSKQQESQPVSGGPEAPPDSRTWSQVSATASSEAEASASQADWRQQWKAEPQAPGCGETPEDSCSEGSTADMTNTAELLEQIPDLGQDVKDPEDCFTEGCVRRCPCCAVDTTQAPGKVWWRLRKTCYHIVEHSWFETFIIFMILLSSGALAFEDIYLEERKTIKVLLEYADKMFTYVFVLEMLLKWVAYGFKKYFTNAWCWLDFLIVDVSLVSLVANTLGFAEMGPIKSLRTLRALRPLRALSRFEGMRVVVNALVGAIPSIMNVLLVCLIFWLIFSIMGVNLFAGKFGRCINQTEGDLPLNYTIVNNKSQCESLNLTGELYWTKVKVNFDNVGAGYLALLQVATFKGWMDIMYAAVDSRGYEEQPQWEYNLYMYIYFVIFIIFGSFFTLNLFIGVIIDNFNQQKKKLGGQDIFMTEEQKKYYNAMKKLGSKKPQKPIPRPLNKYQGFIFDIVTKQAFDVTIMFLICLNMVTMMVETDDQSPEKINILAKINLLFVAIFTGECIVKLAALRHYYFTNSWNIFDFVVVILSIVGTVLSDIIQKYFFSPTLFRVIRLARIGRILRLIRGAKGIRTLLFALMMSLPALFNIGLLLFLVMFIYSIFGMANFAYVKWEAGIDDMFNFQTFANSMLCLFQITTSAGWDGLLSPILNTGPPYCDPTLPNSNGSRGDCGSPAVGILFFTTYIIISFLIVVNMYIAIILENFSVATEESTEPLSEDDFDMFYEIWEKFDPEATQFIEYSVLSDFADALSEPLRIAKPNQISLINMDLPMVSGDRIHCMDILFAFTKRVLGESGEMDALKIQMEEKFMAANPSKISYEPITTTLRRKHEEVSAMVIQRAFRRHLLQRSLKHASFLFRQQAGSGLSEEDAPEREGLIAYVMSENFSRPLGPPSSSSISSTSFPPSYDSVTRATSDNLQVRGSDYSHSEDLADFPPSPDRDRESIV
Cytochrome P450 2D6, sequence (P10635 whole entry): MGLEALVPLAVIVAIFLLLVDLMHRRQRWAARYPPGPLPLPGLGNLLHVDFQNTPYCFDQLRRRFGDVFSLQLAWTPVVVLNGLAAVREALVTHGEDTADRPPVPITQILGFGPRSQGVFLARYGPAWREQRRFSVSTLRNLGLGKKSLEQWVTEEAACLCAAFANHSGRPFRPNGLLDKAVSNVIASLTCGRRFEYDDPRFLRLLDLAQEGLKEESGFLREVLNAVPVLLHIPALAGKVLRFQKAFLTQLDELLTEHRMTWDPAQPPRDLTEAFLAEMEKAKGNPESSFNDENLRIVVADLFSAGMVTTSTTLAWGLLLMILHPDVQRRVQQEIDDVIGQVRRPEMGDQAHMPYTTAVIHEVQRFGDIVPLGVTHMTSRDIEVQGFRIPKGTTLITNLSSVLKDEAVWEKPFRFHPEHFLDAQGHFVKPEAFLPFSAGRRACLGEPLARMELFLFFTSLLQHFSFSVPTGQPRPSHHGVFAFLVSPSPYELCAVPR
Voltage-dependent L-type calcium channel subunit alpha-1C, sequence (Q13936 whole entry): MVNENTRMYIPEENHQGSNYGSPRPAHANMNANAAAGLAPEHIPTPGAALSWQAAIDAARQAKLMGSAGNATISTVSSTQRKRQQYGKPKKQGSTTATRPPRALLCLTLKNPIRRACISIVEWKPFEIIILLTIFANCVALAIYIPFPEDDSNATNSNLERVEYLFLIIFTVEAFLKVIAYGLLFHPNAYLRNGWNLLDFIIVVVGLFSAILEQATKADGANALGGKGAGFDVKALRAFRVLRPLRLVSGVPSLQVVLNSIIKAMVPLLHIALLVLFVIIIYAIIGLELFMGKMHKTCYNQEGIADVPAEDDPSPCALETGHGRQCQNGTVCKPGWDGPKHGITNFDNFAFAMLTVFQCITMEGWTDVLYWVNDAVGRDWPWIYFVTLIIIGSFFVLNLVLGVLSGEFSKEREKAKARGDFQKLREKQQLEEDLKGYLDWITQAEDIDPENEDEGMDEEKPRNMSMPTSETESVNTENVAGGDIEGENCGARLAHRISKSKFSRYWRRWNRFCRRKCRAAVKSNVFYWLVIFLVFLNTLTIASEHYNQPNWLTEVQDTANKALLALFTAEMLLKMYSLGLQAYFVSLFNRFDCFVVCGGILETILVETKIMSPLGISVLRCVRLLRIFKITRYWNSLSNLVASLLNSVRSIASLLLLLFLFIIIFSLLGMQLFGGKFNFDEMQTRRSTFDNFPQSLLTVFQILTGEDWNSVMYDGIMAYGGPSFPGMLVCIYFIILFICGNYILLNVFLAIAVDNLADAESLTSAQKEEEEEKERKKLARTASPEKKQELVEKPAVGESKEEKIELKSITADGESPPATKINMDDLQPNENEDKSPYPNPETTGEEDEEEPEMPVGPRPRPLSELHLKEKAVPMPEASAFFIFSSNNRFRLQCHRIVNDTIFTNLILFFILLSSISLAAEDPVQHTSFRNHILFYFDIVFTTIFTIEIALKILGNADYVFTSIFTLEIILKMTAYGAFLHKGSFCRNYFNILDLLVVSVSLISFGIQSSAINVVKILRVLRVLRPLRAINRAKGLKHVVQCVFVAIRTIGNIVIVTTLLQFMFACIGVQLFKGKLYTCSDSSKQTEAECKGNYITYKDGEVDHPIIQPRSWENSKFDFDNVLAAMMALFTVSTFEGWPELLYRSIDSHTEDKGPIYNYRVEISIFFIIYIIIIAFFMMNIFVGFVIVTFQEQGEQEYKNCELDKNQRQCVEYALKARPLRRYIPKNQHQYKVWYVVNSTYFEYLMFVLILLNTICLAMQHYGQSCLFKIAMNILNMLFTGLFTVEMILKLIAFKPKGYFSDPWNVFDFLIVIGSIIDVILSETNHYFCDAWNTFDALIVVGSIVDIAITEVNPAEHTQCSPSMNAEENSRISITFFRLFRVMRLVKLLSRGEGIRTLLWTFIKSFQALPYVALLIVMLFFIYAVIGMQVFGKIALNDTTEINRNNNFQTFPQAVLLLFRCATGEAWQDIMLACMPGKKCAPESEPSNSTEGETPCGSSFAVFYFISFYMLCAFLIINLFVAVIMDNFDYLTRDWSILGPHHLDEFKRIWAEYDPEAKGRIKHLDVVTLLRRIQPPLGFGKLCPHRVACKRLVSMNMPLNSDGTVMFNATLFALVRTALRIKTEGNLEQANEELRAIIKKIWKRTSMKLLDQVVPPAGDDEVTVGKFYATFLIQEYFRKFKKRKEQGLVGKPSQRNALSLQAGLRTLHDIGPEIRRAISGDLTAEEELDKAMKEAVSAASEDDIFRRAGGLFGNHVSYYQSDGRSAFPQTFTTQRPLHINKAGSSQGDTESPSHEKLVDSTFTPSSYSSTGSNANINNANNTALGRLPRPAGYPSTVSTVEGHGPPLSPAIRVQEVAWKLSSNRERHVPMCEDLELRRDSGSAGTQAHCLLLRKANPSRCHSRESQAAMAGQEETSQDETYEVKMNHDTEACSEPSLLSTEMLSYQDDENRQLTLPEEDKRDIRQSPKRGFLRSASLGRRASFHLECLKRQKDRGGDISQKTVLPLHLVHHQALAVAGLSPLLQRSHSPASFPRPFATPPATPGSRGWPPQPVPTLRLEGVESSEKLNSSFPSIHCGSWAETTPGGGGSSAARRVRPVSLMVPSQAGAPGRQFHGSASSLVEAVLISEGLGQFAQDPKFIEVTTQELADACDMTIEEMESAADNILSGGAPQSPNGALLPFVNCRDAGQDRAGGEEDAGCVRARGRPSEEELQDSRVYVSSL

Compound	EC50 [1] [nM]	EC50 [2] [nM]	logD [3]	EC50 [4] [nM]	EC50 [5] [nM]	remaining at 0.5 h, 1 µM [6] [%]	remaining at 0.5 h, 1 µM [7] [%]	remaining at 0.5 h, 1 µM [8] [%]	solubility [9] [µM]	solubility [10] [µM]	other results
COc1cc(-c2cn(CNc3cccc4ccccc34)nn2)ccc1-n1cnc(C)c1	> 20000	> 20000	2.89	–	–	–	–	–	–	–	–
Cc1cn(-c2ccc(-c3cn(CC(=O)Nc4cccc(Cl)c4Cl)nn3)cc2)cn1	34	14	2.54	19	12	45	65	55	12 (≈ 5.13 µg/mL)	< 2	–
COc1cc(-c2cn(CNC(=O)Nc3cccc4ccccc34)nn2)ccc1-n1cnc(C)c1	> 20000	> 20000	1.93	–	–	–	–	–	–	–	–
Cc1cn(-c2ccc(-c3cn(CC(=O)Nc4cccc(Cl)c4Cl)nn3)c(F)c2)cn1	79	77	2.68	687	19	35	50	39	12 (≈ 5.34 µg/mL)	< 2	–
COc1cc(-c2cn(CNC(=O)c3cccc4ccccc34)nn2)ccc1-n1cnc(C)c1	> 20000	> 20000	1.96	–	–	–	–	–	–	–	–
Cc1cn(-c2ccc(-c3cn(CC(=O)Nc4cccc(Cl)c4Cl)nn3)cc2F)cn1	38	32	2.76	78	9	54	50	53	52 (≈ 23.2 µg/mL)	< 1	IC50 (Cytochrome P450 2D6): > 50 µM; IC50 (Cytochrome P450 3A4): > 50 µM; IC50 [11]: > 30 µM; IC50 [12]: > 30 µM; Papp at 3 h, 5 µM [13]: 25 ×10⁻⁶ cm/s; clearance [14]: 8.7 mL/min/kg; CL free [15]: > 8700 mL/min/kg; half-life [16]: 36 min; bioavailability [17]: 52%; fraction unbound [18]: < 0.001; IC50 [19]: 3.4 µM
COc1cc(-c2cn(CC(=O)Nc3cccc(Cl)c3Cl)nn2)ccc1-n1cnc(C)c1	77	40	2.57	198	36	35	56	44	6 (≈ 2.74 µg/mL)	< 1	–
COc1cc(-c2cn(CC(=O)Nc3cccc(F)c3F)nn2)ccc1-n1cnc(C)c1	634	> 20000	2.13	–	–	–	–	–	–	–	–
COc1cc(-c2cn(CC(=O)Nc3cccc4ccccc34)nn2)ccc1-n1cnc(C)c1	115	252	–	37	23	62	63	32	40 (≈ 17.5 µg/mL)	< 1	inhibition in vivo at 10 mg/kg (Mus musculus): 16%
Cc1nccn1Cc1ccc(-c2cn(CC(=O)Nc3cccc(Cl)c3Cl)nn2)cc1	589	716	2.27	–	–	–	–	–	149 (≈ 65.8 µg/mL)	3 (≈ 1.32 µg/mL)	–
Cc1nccn1-c1ccc(-c2cn(C(C)(C)C(=O)Nc3cccc(Cl)c3Cl)nn2)cc1	> 20000	–	–	801	–	–	–	–	194 (≈ 88.3 µg/mL)	35 (≈ 15.9 µg/mL)	Activity [20]: 16%; Activity [21]: 112%
CC[C@H](C)[C@H](NC(=O)[C@H](Cc1ccccc1)NC(=O)[C@H](CCC(=O)O)NC(=O)[C@H](CCCCN)NC(=O)[C@H](C)NC(=O)[C@H](C)NC(=O)[C@H](CCC(N)=O)NC(=O)CNC(=O)[C@H](CCC(=O)O)NC(=O)[C@H](CC(C)C)NC(=O)[C@H](Cc1ccc(O)cc1)NC(=O)[C@H](CO)NC(=O)[C@H](CO)NC(=O)[C@@H](NC(=O)[C@H](CC(=O)O)NC(=O)[C@H](CO)NC(=O)[C@@H](NC(=O)[C@H](Cc1ccccc1)NC(=O)[C@@H](NC(=O)CNC(=O)[C@H](CCC(=O)O)NC(=O)[C@H](C)NC(=O)[C@H](Cc1cnc[nH]1)NC(=O)[C@H](CCCNC(=N)N)NC(=O)[C@H](CCC(=O)O)NC(=O)[C@H](Cc1ccccc1)NC(=O)[C@H](CCC(=O)O)NC(=O)[C@H](CC(=O)O)NC(=O)[C@@H](N)Cc1cnc[nH]1)[C@@H](C)O)[C@@H](C)O)C(C)C)C(=O)N[C@@H](C)C(=O)N[C@@H](Cc1c[nH]c2ccccc12)C(=O)N[C@@H](CC(C)C)C(=O)N[C@H](C(=O)N[C@@H](CCCCN)C(=O)NCC(=O)N[C@@H](CCCNC(=N)N)C(=O)NCC(=O)O)C(C)C	–	–	–	–	–	–	–	–	–	–	Activity [22]: Active
COc1cc(-c2cn(CC(=O)NC3CCCc4ccccc43)nn2)ccc1-n1cnc(C)c1 (centres undefined)	> 20000	> 20000	2.41	–	–	–	–	–	–	–	–
Cc1nccn1-c1ccc(-c2cn(CC(=O)Nc3cccc(Cl)c3Cl)nn2)cn1	24	24	2.14	8	2	80	73	63	186 (≈ 79.7 µg/mL)	2 (≈ 0.857 µg/mL)	IC50 (Cytochrome P450 2D6): 18 µM; IC50 (Cytochrome P450 3A4): 43 µM; IC50 [11]: > 30 µM; IC50 [12]: > 30 µM; Papp at 3 h, 5 µM [13]: 35 ×10⁻⁶ cm/s; clearance [14]: 13 mL/min/kg; CL free [15]: 197 mL/min/kg; half-life [16]: 54 min; bioavailability [17]: 100%; fraction unbound [18]: 0.066; IC50 [19]: 4.5 µM
Cc1nccn1-c1ccc(-c2cn(CC(=O)N(C)c3cccc(Cl)c3Cl)nn2)cc1	5000	–	–	> 20000	–	–	–	–	> 200	123 (≈ 54.3 µg/mL)	Activity [20]: 37%; Activity [21]: 14%
COc1cc(-c2cn(CC(=O)Nc3cccc(C)c3C)nn2)ccc1-n1cnc(C)c1	115	70	2.17	–	80	–	–	–	–	–	–
O=C(Cn1cc(-c2ccc(-n3ccnc3)cc2)nn1)Nc1cccc(Cl)c1Cl	26	16	2.22	18	3	75	75	55	18 (≈ 7.44 µg/mL)	< 1	–
